Assay [1] can be described thus: Cytotoxicity against human HeLaC3 sensor cells assessed as decrease in YFP/CFP emission ratio within 72 hrs by FRET assay. The class given is functional, HeLa C3. In short, it runs like this: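 HeLa-C3 cells stably express a CFP–DEVD linker–YFP FRET caspase-3 sensor. Cells were seeded at 7500 per well, and after 12−16 h a background-subtracted baseline was read (excitation 440 nm; emission 486 nm CFP, 535 nm YFP). Compound at 10 μM was added in fresh medium, with 0.1% DMSO vehicle and 500 nM paclitaxel as positive control. Plates were read repeatedly for up to 72 h. An active compound lowers the YFP/CFP ratio to 3 or below.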

Assay [2] deals with HeLa. Briefly: Cytotoxicity against human HeLa cells assessed as decrease in cell viability at 10 uM after 72 hrs by MTT assay. It is filed as functional. In short, it runs like this:
(§1)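 HeLa cells were exposed to compound at 10 μM for 72 h. Vehicle was medium with 0.1% DMSO; paclitaxel (500 nM) was the positive control. MTT (5 mg/mL stock in PBS) was added for 2 h at 37 °C. Crystals were dissolved in 10% SDS/0.01 M HCl for 24 h at 37 °C, and OD was read at 595 nm. Viability at 0 h was set to 100. Three independent experiments.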
For orientation: Formazan colour is commonly taken as a measure of viable cells.

Assay [3] concerns HeLa. In words: Induction of apoptosis in human HeLa cells assessed as morphological and condensed or fragmented DNA at 10 uM after 72 hrs by Hoechst 33342 staining in presence of z-VAD-fmk. It is filed as functional, cell-based. In short, it runs like this: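 HeLa cells were treated with compound (10 μM) alone or with zVAD-fmk (50 μM) for 72 h. Controls were medium with 0.1% DMSO, with or without zVAD-fmk. Cells were stained with Hoechst 33342, washed three times with PBS, and imaged by phase contrast and fluorescence microscopy for cell and nuclear morphology.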

Assay [4] deals with HeLa. In words: Cytotoxicity against human HeLa cells assessed as decrease in cell viability after 72 hrs by MTT assay. It is filed as functional, cell-based. A digest of the protocol:
(§2)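 For each cell line, 3000 cells per well were cultured overnight, then given fresh medium with compound. Each compound was tested at ≥7 concentrations in a 3-fold dilution series, with a final DMSO-stock dilution of at least 1000-fold. After 72 h, viability was read by MTT (OD 595 nm). Inhibition was calculated as 1 − [(T72 − C0)/(C72 − C0)] against the 0.1% DMSO control and fitted sigmoidally versus log concentration. Values are mean ± SD, n = 3.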

The test system of another assay is MDA-MB-435. In words: Cytotoxicity against human MDA-MB-435 cells assessed as decrease in cell viability after 72 hrs by MTT assay. It is filed as functional, cell-based. As to conditions: MDA-MB-435, 72 h. In short, it runs like this: as §2
Another assay has as its system HepG2. In words: Cytotoxicity against human HepG2 cells assessed as decrease in cell viability after 72 hrs by MTT assay. It is filed as functional, cell-based. To be noted: HepG2, 72 h. A digest of the protocol: as §2
The subject of assay [5] is MCF7. Briefly: Cytotoxicity against human MCF7 cells assessed as decrease in cell viability after 72 hrs by MTT assay. The class given is functional, cell-based. As to conditions: MCF7, 72 h. In short, it runs like this:
as §2

For assay [6], the system named is MCF7. In words: Cytotoxicity against human MCF7 cells overexpressing HER2 assessed as decrease in cell viability after 72 hrs by MTT assay. It is filed as functional, cell-based. As to conditions: MCF7, 72 h. A digest of the protocol:
as §2

For the next assay, the system named is HCT-116. Briefly: Cytotoxicity against human HCT116 cells assessed as decrease in cell viability after 72 hrs by MTT assay. It is filed as functional, cell-based. As to conditions: HCT-116, 72 h. In short, it runs like this:
as §2

Assay [7] in a line: Cytotoxicity against human HCT15 cells assessed as decrease in cell viability after 72 hrs by MTT assay. It is filed as functional, cell-based. As to conditions: HCT-15, 72 h. In short, it runs like this: as §2
Assay [8] relates to HeLa. In words: Cytotoxicity against human HeLa cells assessed as decrease in cell viability at 10 uM after 72 hrs by MTT assay relative to control. The class given is functional. In short, it runs like this: as §1
In assay [9] the test system is HeLa. Briefly: Induction of apoptosis in human HeLa cells assessed as caspase-3 activation at 10 uM after 24 hrs. The class given is functional, cell-based. A digest of the protocol: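 HeLa cells were treated for 24 h with compound (10 μM), against 0.1% DMSO vehicle; the positive control was UV for 3 min, harvested after 6 h. Lysates were made in Tris pH 7.5/Triton buffer with protease inhibitors. A sample of 50 μg protein was incubated with Ac-DEVD-AMC in HEPES pH 7.5 buffer for 1 h at 37 °C in the dark. Fluorescence was read at 355/460 nm and expressed as net reading per μg protein.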

Results on five compounds are retold here after ChEMBL document CHEMBL3286328, “Characterization of proapoptotic compounds from the bark of Garcinia oblongifolia” (J Nat Prod, 2014).

Activity calls are given as the source filed them. The calls are words filed in the database; no cut-off is given here. Some results are limits rather than exact numbers.

The viability is a per cent measure of how many cells are alive, often set against a control. A word on the IC50: it is the point on the concentration scale where inhibition reaches its midpoint. Regarding `CC(C)=CCC/C(C)=C/C[C@@H]1C[C@]2(CC=C(C)C)C(=O)[C@@](CC=C(C)C)(C(=O)C(C(=O)c3cccc(O)c3)=C2O)[C@@]1(C)CCC=C(C)C` [GARCICOWIN B], the Ratio in assay [1] came to 3. In the assay with HeLa [2], the viability at 10 µM was 50%. The result with HeLa [3] was inactive. Moreover, the IC50 with HeLa [4] stood at 10.8 µM; with MDA-MB-435, 12.6 µM; with HepG2, 6.2 µM; with MCF7 [5], 10.8 µM; in the assay with MCF7 [6], 19.1 µM; with HCT-116, 6 µM. Moreover, the IC50 in assay [7] is 9.6 µM.
As to `CC1(C)C=Cc2cc3c(=O)c4c(O)cc(O)cc4oc3c(O)c2O1`, the Ratio in assay [1] is 3. Moreover, in the assay with HeLa [2], the viability at 10 µM came to 50%. In addition, the result in the assay on HeLa [3] was inactive. Besides, the IC50 with HeLa [4] turned out to be 4.9 µM; with MDA-MB-435 it was 3.9 µM; in the assay with HepG2, 10.1 µM; with MCF7 [5], 11.7 µM; with MCF7 [6], 34.4 µM; with HCT-116, 4.7 µM. Further, the concentration for half-maximal inhibition (IC50) in [7] was found to be 5.1 µM.
Consider `CC(C)=CCC/C(C)=C/C[C@H]1C(C)(C)[C@@]2(CC=C(C)C)C(=O)c3c(oc4cc(O)c(O)cc4c3=O)[C@](CC=C(C)C)(C2=O)C1(C)C` [OBLONGIFOLIN F], for which the Ratio in assay [1] was determined as 3. For the same compound, the viability at 10 µM with HeLa [2] was found to be 50%. In addition, the “fold change (FC)” value in the assay with HeLa [8] is given as above 30. In addition, the result in the assay on HeLa [9] was Active. In the assay with HeLa [3], the outcome was inactive. Also, the 50% inhibitory concentration (IC50) in the assay with HeLa [4] was 4.2 µM; in the assay with MDA-MB-435 it was 16.5 µM; in the assay on HepG2 it was 7.7 µM; in the assay on MCF7 [5], 3 µM; with MCF7 [6] it was 5.1 µM; in the assay with HCT-116, 2.9 µM. Moreover, in assay [7], the IC50 was determined as 4.9 µM.
Take `CC(C)=CCC/C(C)=C/C[C@@H]1C(C)(C)[C@@]2(CC=C(C)C)C(=O)c3c(oc4cc(O)c(O)cc4c3=O)[C@](CC=C(C)C)(C2=O)C1(C)C` [OBLONGIFOLIN G]: the Ratio in assay [1] worked out at 3. For the same compound, the viability at 10 µM with HeLa [2] was found to be 50%. The “fold change (FC)” value with HeLa [8] is above 30. In addition, the result with HeLa [9] was Active. In addition, the outcome in the assay on HeLa [3] was inactive. In addition, the IC50 in the assay on HeLa [4] was determined as 3.9 µM; in the assay with MDA-MB-435 it was 16.5 µM; in the assay on HepG2, 7.7 µM; with MCF7 [5], 2.6 µM; in the assay on MCF7 [6], 2.9 µM; in the assay with HCT-116 it was 2.9 µM. The IC50 in assay [7] was 4 µM.
For the compound `COc1cc(O)c2c(=O)c3ccc(O)c(O)c3oc2c1CCC(C)(C)O` [NIGROLINEAXANTHONE T], in assay [1], the Ratio is listed as 3. For the same compound, the viability at 10 µM with HeLa [2] was found to be 50%. The outcome in the assay with HeLa [3] was inactive. Further, the IC50 was found to be 4.7 µM in the assay with HeLa [4]; 9 µM with MDA-MB-435; 4.8 µM in the assay with HepG2; 3 µM in the assay with MCF7 [5]; 3.8 µM with MCF7 [6]; 3.7 µM with HCT-116. Besides, the half-maximal inhibitory concentration (IC50) in assay [7] was found to be 2.4 µM.
